Measured values taken from paper PMC13645671 (Nature, 2026).

Columns and labels:
[1] = tested on: LPS-primed human THP-1 monocytic cells; assay: Nigericin-induced pyroptosis, LDH release; assay type: cell-based; settings: LPS-primed THP-1 cells, 25 µM compound
Summary of the method: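 THP-1 cells in Opti-MEM with 0.1% FBS were primed for 4 h with 1 µg/ml ultrapure LPS (E. coli O111:B4). They were then stimulated for 2 h with 5 µM nigericin, with or without 25 µM test compound. LDH release was measured by CytoTox 96 and given as a percentage of maximal release by 0.1% Triton X-100.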

[2] = tested on: THP-1 cells expressing FKBP–caspase-4; assay: B/B-induced FKBP–caspase-4 pyroptosis, LDH release; assay type: cell-based, human; settings: FKBP–caspase-4 THP-1 cells, 50 nM B/B, 10 µM compound
Summary of the method: (§1)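 Unprimed THP-1 cells stably expressing FKBP–caspase-4 or FKBP–caspase-11 were seeded in Opti-MEM with 0.1% FBS. Cells were dimerised with 50 nM B/B, with or without 10 µM test compound, for the indicated times. LDH in the medium was measured by CytoTox 96 and expressed as a percentage of maximal release by 0.1% Triton X-100.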

[3] = tested on: THP-1 cells expressing FKBP–caspase-11; assay: B/B-induced FKBP–caspase-11 pyroptosis, LDH release; assay type: cell-based, human; settings: FKBP–caspase-11 THP-1 cells, 50 nM B/B, 10 µM compound
Summary of the method: as §1

| SMILES | nigericin-induced cell lysis (LDH release), in words [1] | cell death induced by caspase-4, in words [2] | cell death induced by caspase-11, in words [3] |
| --- | --- | --- | --- |
| C[C@H](NC(=O)C(=O)Nc1ccccc1C(C)(C)C)C(=O)N[C@@H](CC(=O)O)C(=O)COc1c(F)c(F)cc(F)c1F [Emricasan, N-[2-(1,1-dimethylethyl)phenyl]-2-oxoglycyl-N-[(1S)-1-(carboxymethyl)-2-oxo-3-(2,3,5,6-tetrafluorophenoxy)propyl]-L-alaninamide] | inhibited | inhibited | inhibited |
| CC(C)(O)c1coc(S(=O)(=O)NC(=O)Nc2c3c(cc4c2CCC4)CCC3)c1 [MCC950] | inhibited | – | – |
